Source: PMC11740949 (Bioconjugate Chemistry, 2024)

Target: T1, recombinant murine FAP (Mus musculus, UniProt P97321)
T1 sequence (P97321 1-761): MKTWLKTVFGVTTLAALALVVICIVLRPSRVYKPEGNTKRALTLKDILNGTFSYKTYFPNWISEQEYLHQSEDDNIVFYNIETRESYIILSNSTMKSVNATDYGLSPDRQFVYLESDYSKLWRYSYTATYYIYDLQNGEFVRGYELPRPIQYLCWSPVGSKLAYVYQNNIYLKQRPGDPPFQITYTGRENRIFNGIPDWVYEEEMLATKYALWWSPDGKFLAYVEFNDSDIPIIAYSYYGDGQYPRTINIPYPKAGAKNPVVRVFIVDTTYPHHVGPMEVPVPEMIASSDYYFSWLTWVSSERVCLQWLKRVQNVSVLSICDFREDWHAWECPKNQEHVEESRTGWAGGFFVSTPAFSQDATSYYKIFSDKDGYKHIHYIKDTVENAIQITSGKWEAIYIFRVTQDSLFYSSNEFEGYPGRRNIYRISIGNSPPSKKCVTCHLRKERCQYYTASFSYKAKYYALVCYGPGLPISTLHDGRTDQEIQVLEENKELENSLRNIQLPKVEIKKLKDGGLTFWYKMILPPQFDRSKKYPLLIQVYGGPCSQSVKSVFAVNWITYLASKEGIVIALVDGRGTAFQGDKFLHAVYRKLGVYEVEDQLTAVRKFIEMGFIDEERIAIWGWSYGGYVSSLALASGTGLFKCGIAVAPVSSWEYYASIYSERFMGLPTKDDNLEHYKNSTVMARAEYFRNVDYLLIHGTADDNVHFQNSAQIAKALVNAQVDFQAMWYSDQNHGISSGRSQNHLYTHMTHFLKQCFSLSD
Assay: FAP inhibition assay with fluorogenic substrate Z-Gly-Pro-AMC
Assay type: biochemical
Details: three-parameter fit
In short: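 Recombinant mouse FAP at 0.01 μg/100 μL in 50 mM Tris, 1.0 M NaCl, 0.1% BSA (w/v), pH 7.5. Test compound was serially diluted 1:5 (10 pM–10 μM) and preincubated with the enzyme for 30 min at 37 °C. Z-Gly-Pro-AMC was then added (10 μL of a 100 μM solution) for 60 min at 37 °C, and fluorescence was read at Ex 380/Em 460. Activity was scaled to no-inhibitor and no-enzyme wells, and IC50 came from a three-parameter inhibitor-vs-response fit.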

Q: `N#C[C@@H]1CC(F)(F)CN1C(=O)CNC(=O)c1ccnc2ccc(OCCCN3CCN(C(=O)CN4CCN(CC(=O)O)CCN(CC(=O)O)CCN(CC(=O)O)CC4)CC3)cc12` [FAPi-4] was tested. Which IC50 did it give?
A: Its IC50 is 0.59 nM.
